Assay [1] is described as follows: Antitumor activity against human PC3 cells xenografted in athymic nude mouse at 50 mg/kg, ip administered daily for 5 weeks. It is filed as functional. The note with it: PC-3, ip, 840 h, read-out: TGI. On the technique in general: Xenograft models place foreign cells or tissue in a host animal.
Assay [2] is described as follows: Inhibition of Wnt/beta-catenin pathway in human HEK293 cells after 15 hrs by TOPflash dual luciferase reporter gene assay. The note with it: HEK293, 15 h. It is filed as cell-based. In general terms: In a reporter assay the amount or activity of a reporter protein is the signal.
The nature of assay [3]: Inhibition of Wnt/beta-catenin pathway in human HEK293 cells at 20 uM after 15 hrs by TOPflash dual luciferase reporter gene assay. Type of assay: cell-based. The essentials:
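HEK293 TOPFlash reporter cells were seeded at 15,000 cells/well in duplicate and grown 24 h. Compounds were then added with Wnt3a-conditioned medium from Wnt3a-secreting L cells (0.22-filtered, two harvests combined); controls ran with or without Wnt3a-CM. After 15 h, dual luciferase activity was read as RLU normalized to cell titer, averaged over three experiments. Single-concentration screen at 20 µM.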

The target in assay [4] is T1, Catenin beta-1 (Homo sapiens) (UniProt P35222).
T1 sequence (whole entry): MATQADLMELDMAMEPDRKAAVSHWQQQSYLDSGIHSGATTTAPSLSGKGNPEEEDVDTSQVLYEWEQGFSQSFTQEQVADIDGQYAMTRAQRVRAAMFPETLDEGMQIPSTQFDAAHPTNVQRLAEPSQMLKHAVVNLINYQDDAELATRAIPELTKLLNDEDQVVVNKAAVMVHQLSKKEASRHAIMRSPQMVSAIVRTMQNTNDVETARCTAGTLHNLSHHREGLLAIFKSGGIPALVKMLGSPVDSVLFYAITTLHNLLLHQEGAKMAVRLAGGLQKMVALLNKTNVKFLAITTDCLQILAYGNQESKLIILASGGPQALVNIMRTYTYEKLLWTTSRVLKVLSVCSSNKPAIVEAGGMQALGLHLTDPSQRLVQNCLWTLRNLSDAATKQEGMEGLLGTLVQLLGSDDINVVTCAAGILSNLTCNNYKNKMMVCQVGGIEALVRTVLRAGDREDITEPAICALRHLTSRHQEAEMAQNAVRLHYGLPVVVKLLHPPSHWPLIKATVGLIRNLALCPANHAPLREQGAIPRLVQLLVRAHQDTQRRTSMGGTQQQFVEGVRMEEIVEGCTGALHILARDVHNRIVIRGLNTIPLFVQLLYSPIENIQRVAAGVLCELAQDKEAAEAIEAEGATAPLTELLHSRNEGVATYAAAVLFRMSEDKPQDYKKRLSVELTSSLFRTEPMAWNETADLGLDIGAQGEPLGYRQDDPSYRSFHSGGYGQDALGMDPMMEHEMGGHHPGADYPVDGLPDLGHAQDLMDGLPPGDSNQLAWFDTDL
Kind of assay: Downregulation of Wnt3a-CM-induced beta-catenin levels in human HEK293 cells at 12.5 to 50 uM after 15 hrs by Western blot analysis. It is filed as cell-based. The gist of the method: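 HEK293 reporter cells were treated with vehicle (DMSO) or compound in the presence of Wnt3a-CM for 15 h. Cytosolic proteins were western blotted with a β-catenin antibody, then reprobed for actin as the fraction control, with HRP secondary and ECL detection.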

The nature of assay [5]: Inhibition of Wnt/beta-catenin pathway in human HEK293 cells assessed as decrease in Wnt3a-CM-induced beta-catenin response transcription after 15 hrs by TOPflash dual luciferase reporter gene assay. The conditions noted are these: HEK293, 15 h. It is filed as cell-based.
Assay [6] can be described thus: Cytotoxicity against human PC3 cells assessed as cell viability after 24 to 48 hrs by cell Titer-Glo assay. It is filed as functional, cell-based. The note with it: PC-3. The gist of the method:
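Androgen-independent PC3 cells in 96-well plates were exposed to varying compound concentrations for 24 h (figure legend) or 48 h (methods note). Viability was measured in triplicate with the CellTiter-Glo luminescent assay.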
A general note: ATP-based viability assays read luminescence as a measure of living cells.

The target of assay [7] is T1, Catenin beta-1 (Homo sapiens). Kind of assay: Inhibition of beta-catenin levels in human PC3 cells assessed as downregulation of c-myc levels at 12.5 to 50 uM after 15 hrs by Western blot analysis. It is filed as cell-based. The note with it: PC-3. The gist of the method:
(§1)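 PC3 cells were incubated with vehicle (DMSO) or compound for 15 h. Cell extracts were western blotted with anti-cyclin D1 and anti-myc antibodies, then reprobed with anti-actin as the control, with ECL detection.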

For assay [8] the target is unchanged. Kind of assay: Inhibition of beta-catenin levels in human PC3 cells assessed as downregulation of cyclinD1 levels at 12.5 to 50 uM after 15 hrs by Western blot analysis. It is filed as cell-based. The conditions noted are these: PC-3. The gist of the method: as §1
For assay [9] the target is unchanged. Kind of assay: Downregulation of cytoplasmic beta-catenin levels in human PC3 cells after 15 hrs by Western blot analysis. The note with it: PC-3. Type of assay: cell-based. The gist of the method:
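Cytosolic fractions from PC3 cells (DMEM, 10% FBS) treated with vehicle (DMSO) or compound were western blotted with a β-catenin antibody, then reprobed with anti-actin as the fraction control.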

The source made the active and inactive calls. The calls are words filed in the database; no cut-off is given here. Some results are limits rather than exact numbers.

One may read the IC50 as the concentration that gives 50% inhibition. A word on the inhibition: it is how much of the control response was suppressed. For the compound `CC1(C)Oc2cc3oc(=O)ccc3cc2C[C@@H]1OC(=O)/C=C/c1ccc(O)c(O)c1`, the inhibition in vivo at 50 mg/kg in assay [1] is over 80%. In assay [2], it took 12.3 µM to reach half-maximal inhibition (IC50). In [3], this compound registered an inhibition of 99.5%. `CC1(C)Oc2cc3oc(=O)ccc3cc2C[C@@H]1OC(=O)/C=C/c1ccc(Br)cc1` came in with an inhibition in [3] of 40.1%.

In assay [3], `CC1(C)Oc2cc3oc(=O)ccc3cc2C[C@@H]1OC(=O)/C=C/c1cccc(O)c1O` had an inhibition of 95.7%. On the same count and under the same terms, then `CC1(C)Oc2cc3oc(=O)ccc3cc2C[C@@H]1OC(=O)/C=C/c1cccc(Br)c1`, with 84.8%; and `COc1ccc(OC)c(/C=C/C(=O)O[C@H]2Cc3cc4ccc(=O)oc4cc3OC2(C)C)c1`, with 65.3%; and `CC(=O)Oc1cccc(/C=C/C(=O)O[C@H]2Cc3cc4ccc(=O)oc4cc3OC2(C)C)c1OC(C)=O`, with 89.7%. Still for that read-out and setting: then `COc1cc(/C=C/C(=O)O[C@H]2Cc3cc4ccc(=O)oc4cc3OC2(C)C)cc(OC)c1OC`, with 46.9%; and `CC1(C)Oc2cc3oc(=O)ccc3cc2C[C@@H]1OC(=O)/C=C/c1ccc(O)cc1`, with 78.1%; and `CC1(C)Oc2cc3oc(=O)ccc3cc2C[C@@H]1OC(=O)/C=C/c1cccc(O)c1`, with 93.3%. Same read-out and setting: then `CC(=O)Oc1ccc(/C=C/C(=O)O[C@H]2Cc3cc4ccc(=O)oc4cc3OC2(C)C)cc1`, with 79.6%. For `CC1(C)Oc2cc3oc(=O)ccc3cc2C[C@@H]1OC(=O)CCc1ccc(O)c(O)c1`, the inhibition in [3] is 68%. The same measure, in the same setting: then `CC1(C)Oc2cc3oc(=O)ccc3cc2C[C@@H]1OC(=O)CCc1cccc(O)c1`, with 42%; and `CC1(C)Oc2cc3oc(=O)ccc3cc2C[C@@H]1OC(=O)/C=C/c1cc(O)c(O)c(O)c1`, with 75.3%. Still for that read-out and setting: then `COc1ccc(OC)c(CCC(=O)O[C@H]2Cc3cc4ccc(=O)oc4cc3OC2(C)C)c1`, with 19.9%; and `CC1(C)Oc2cc3oc(=O)ccc3cc2C[C@@H]1OC(=O)CCc1cccc(O)c1O`, with 81.4%. In [3], `CC1(C)Oc2cc3oc(=O)ccc3cc2C[C@@H]1OC(=O)/C=C/c1ccccc1O` gave an inhibition of 94.2%.

`CC(=O)Oc1cccc(/C=C/C(=O)O[C@H]2Cc3cc4ccc(=O)oc4cc3OC2(C)C)c1`: the outcome in assay [4] was Active. Moreover, the IC50 is 9.85 µM in assay [5] and 8.97 µM in assay [6]. Further, the inhibition result in assay [7] and in [8] was “Active” each time. This compound also registered an inhibition in [3] of 97%. For the same compound, the Activity result in assay [9] is “Dose-dependent effect”.

As for `COc1ccc(/C=C/C(=O)O[C@H]2Cc3cc4ccc(=O)oc4cc3OC2(C)C)cc1`, the inhibition in [3] worked out at 54.8%. On to `COc1cccc(/C=C/C(=O)O[C@H]2Cc3cc4ccc(=O)oc4cc3OC2(C)C)c1OC`, for which the inhibition in assay [3] was determined as 57.8%. The compound `CC(C)=CC(=O)O[C@H]1Cc2cc3ccc(=O)oc3cc2OC1(C)C` [DECURSIN] yielded an IC50 in assay [2] of 176 µM. The compound further came in with an inhibition in assay [3] of 79.4%. Regarding `COc1cccc(CCC(=O)O[C@H]2Cc3cc4ccc(=O)oc4cc3OC2(C)C)c1`, the inhibition in assay [3] is 49.9%. `CC1(C)Oc2cc3oc(=O)ccc3cc2C[C@@H]1OC(=O)/C=C/c1cccc(F)c1` showed an inhibition in assay [3] of 93.6%. On the same count and under the same terms, next, `COc1cc(OC)c(OC)cc1/C=C/C(=O)O[C@H]1Cc2cc3ccc(=O)oc3cc2OC1(C)C`: 59.6%; `COc1ccccc1/C=C/C(=O)O[C@H]1Cc2cc3ccc(=O)oc3cc2OC1(C)C`: 88.3%; `CC(=O)Oc1cccc(CCC(=O)O[C@H]2Cc3cc4ccc(=O)oc4cc3OC2(C)C)c1`: 27.5%. `CC1(C)Oc2cc3oc(=O)ccc3cc2C[C@@H]1OC(=O)CCc1ccccc1`: in assay [3], the inhibition is 10.6%. The same measure, in the same setting: then `COc1ccc(/C=C/C(=O)O[C@H]2Cc3cc4ccc(=O)oc4cc3OC2(C)C)c(OC)c1`, with 52.8%; and `COc1cccc(CCC(=O)O[C@H]2Cc3cc4ccc(=O)oc4cc3OC2(C)C)c1OC`, with 13.5%.

In assay [3], `CC(=O)Oc1cccc(CCC(=O)O[C@H]2Cc3cc4ccc(=O)oc4cc3OC2(C)C)c1OC(C)=O` displayed an inhibition of 77.7%. Still for that read-out and setting: then `CC1(C)Oc2cc3oc(=O)ccc3cc2C[C@@H]1OC(=O)/C=C/c1ccc([N+](=O)[O-])cc1`, with 34.3%; and `COc1ccc(CCC(=O)O[C@H]2Cc3cc4ccc(=O)oc4cc3OC2(C)C)c(OC)c1`, with 18.8%. On the same count and under the same terms, next, `CC(=O)Oc1ccccc1/C=C/C(=O)O[C@H]1Cc2cc3ccc(=O)oc3cc2OC1(C)C`: 95.9%; `CC(=O)Oc1ccc(CCC(=O)O[C@H]2Cc3cc4ccc(=O)oc4cc3OC2(C)C)cc1OC(C)=O`: 46.4%; `CC(=O)Oc1ccc(CCC(=O)O[C@H]2Cc3cc4ccc(=O)oc4cc3OC2(C)C)cc1`: 12%. On to `CC(=O)Oc1ccccc1CCC(=O)O[C@H]1Cc2cc3ccc(=O)oc3cc2OC1(C)C`, for which, in assay [3], the inhibition was 23.1%. Still for that read-out and setting: then `COc1ccccc1CCC(=O)O[C@H]1Cc2cc3ccc(=O)oc3cc2OC1(C)C`, with 50.4%; and `COc1cccc(/C=C/C(=O)O[C@H]2Cc3cc4ccc(=O)oc4cc3OC2(C)C)c1`, with 87.5%. On the same count and under the same terms, then `CC1(C)Oc2cc3oc(=O)ccc3cc2C[C@@H]1OC(=O)/C=C/c1ccccc1`, with 81.1%; and `CC1(C)Oc2cc3oc(=O)ccc3cc2C[C@@H]1OC(=O)CCc1ccccc1O`, with 10%; and `COc1ccc(CCC(=O)O[C@H]2Cc3cc4ccc(=O)oc4cc3OC2(C)C)cc1`, with 41.5%. Take `COc1ccc(CCC(=O)O[C@H]2Cc3cc4ccc(=O)oc4cc3OC2(C)C)cc1OC`: the inhibition in [3] was found to be 25.1%. On the same count and under the same terms, next, `CC1(C)Oc2cc3oc(=O)ccc3cc2C[C@@H]1OC(=O)CCc1ccc(O)cc1`: 32.8%; `CC(=O)Oc1ccc(/C=C/C(=O)O[C@H]2Cc3cc4ccc(=O)oc4cc3OC2(C)C)cc1OC(C)=O`: 94%; `CC(=O)Oc1cc(/C=C/C(=O)O[C@H]2Cc3cc4ccc(=O)oc4cc3OC2(C)C)cc(OC(C)=O)c1OC(C)=O`: 67.4%. Still for that read-out and setting: next, `COc1ccc(/C=C/C(=O)O[C@H]2Cc3cc4ccc(=O)oc4cc3OC2(C)C)cc1OC`: 42.3%.

The record behind these values is ChEMBL document CHEMBL3826880, “Synthesis and evaluation of (+)-decursin derivatives as inhibitors of the Wnt/β-catenin pathway” (Bioorg Med Chem Lett, 2016).
